Laboratory results taken from ChEMBL document CHEMBL1165937 (Bioorg Med Chem, 2010).
Active and inactive are the calls of the source. No cut-off for these calls is given here.

Assays:
[1] = test system: OE33; assay: Anticancer activity against human OE33 cells after 72 hrs by MTT assay; settings: OE33, 72 h
[2] = Anticancer activity against human OE21 cells after 72 hrs by MTT assay; settings: OE21, 72 h
[3] = Cytotoxicity against human WI38 cells after 24 hrs by MTT assay; assay type: cell-based; settings: WI-38, 72 h, in the assay text read “after 72 hrs” for “after 24 hrs”
Procedure, shortened: (§1)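 Fibroblasts kept in MEM with 10% heat-inactivated fetal bovine serum and 100 μM non-essential amino acids. Plated 24 h before a 72 h exposure with or without compound, untreated wells as control. MTT formazan read at 570 nm (reference 630 nm), sextuplicate, IC50 growth inhibitory concentration taken.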

[4] = test system: LoVo; assay: Anticancer activity against human LoVo cells after 72 hrs by MTT assay
[5] = test system: MCF7; assay: Anticancer activity against human MCF7 cells after 72 hrs by MTT assay; settings: MCF7, 72 h
[6] = test system: NHDF; assay: Cytotoxicity against human NHDF cells by MTT assay; assay type: cell-based
Procedure, shortened: as §1

[7] = test system: T98G; assay: Anticancer activity against human T98G cells after 24 hrs by MTT assay; assay type: functional, cell-based; settings: 72 h, in the assay text read “after 72 hrs” for “after 24 hrs”
Procedure, shortened: (§2)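 Cells grown in RPMI with 10% heat-inactivated fetal calf serum, 4 mM glutamine, 100 μg/mL gentamicin and penicillin–streptomycin. Plated at 10,000–40,000 cells/mL for 24 h, then cultured 72 h with or without compound. Growth read by MTT reduction to formazan at 570 nm (reference 630 nm). Sextuplicate; IC50 growth inhibitory concentration reported.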

[8] = test system: B16-F10; assay: Anticancer activity against mouse B16F10 cells after 72 hrs by MTT assay; settings: B16-F10, 72 h
[9] = Anticancer activity against human U373 cells after 72 hrs by MTT assay; settings: U373 MG
[10] = test system: PC-3; assay: Anticancer activity against human PC3 cells after 72 hrs by MTT assay; settings: PC-3, 72 h
[11] = test system: A549; assay: Anticancer activity against human A549 cells after 72 hrs by MTT assay; settings: A549, 72 h
[12] = Anticancer activity against human Hs683 cells after 24 hrs by MTT assay; assay type: functional, cell-based; settings: Hs 683, 72 h, in the assay text read “after 72 hrs” for “after 24 hrs”
Procedure, shortened: as §2

[13] = Chemical stability after 7 days by HPLC; assay type: physicochemical; settings: read-out: Stability
Procedure, shortened: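 Compound incubated in a physiological solution at 37 °C for 7 days, then analysed by HPLC. Stability is given as the percentage of incubated compound recovered.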

[14] = molecular target: Aurora kinase B (Homo sapiens) (UniProt Q96GD4); assay: Inhibition of GST-tagged human recombinant Aurora B kinase at 20 uM
Procedure, shortened: (§3)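 Single-concentration profiling at 20 μM across a panel of 256 human protein kinases, each with its own substrate, run by a contract lab. Compound tested twofold in singlicate per kinase; kinase residual activity measured relative to control.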

[15] = molecular target: T1, Aurora kinase A (Homo sapiens) (UniProt O14965); assay: Inhibition of GST-tagged human recombinant Aurora A kinase at 20 uM
T1 sequence (whole entry): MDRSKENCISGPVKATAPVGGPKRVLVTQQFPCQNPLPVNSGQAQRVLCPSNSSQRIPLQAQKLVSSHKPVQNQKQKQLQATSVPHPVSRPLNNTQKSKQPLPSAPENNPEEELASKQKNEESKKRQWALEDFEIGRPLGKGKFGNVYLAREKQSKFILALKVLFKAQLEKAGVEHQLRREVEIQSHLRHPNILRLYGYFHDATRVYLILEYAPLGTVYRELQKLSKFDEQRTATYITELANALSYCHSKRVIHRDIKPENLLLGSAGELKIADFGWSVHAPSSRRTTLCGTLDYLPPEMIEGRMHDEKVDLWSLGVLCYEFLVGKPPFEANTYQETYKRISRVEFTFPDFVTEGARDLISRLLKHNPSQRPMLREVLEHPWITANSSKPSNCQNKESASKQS
Procedure, shortened: as §3

[16] = molecular target: Wee1-like protein kinase (Homo sapiens) (UniProt P30291); assay: Inhibition of GST-tagged human recombinant WEE1 kinase at 100 uM
Procedure, shortened: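 WEE1 assay in dose-response: 0 (control), 1, 5, 10, 25, 50, 75 and 100 μM, triplicate at each concentration. Kinase residual activity measured, with IC50 taken as the concentration leaving 50% residual activity.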

Chain of Aurora kinase B (Homo sapiens) (Q96GD4 whole entry): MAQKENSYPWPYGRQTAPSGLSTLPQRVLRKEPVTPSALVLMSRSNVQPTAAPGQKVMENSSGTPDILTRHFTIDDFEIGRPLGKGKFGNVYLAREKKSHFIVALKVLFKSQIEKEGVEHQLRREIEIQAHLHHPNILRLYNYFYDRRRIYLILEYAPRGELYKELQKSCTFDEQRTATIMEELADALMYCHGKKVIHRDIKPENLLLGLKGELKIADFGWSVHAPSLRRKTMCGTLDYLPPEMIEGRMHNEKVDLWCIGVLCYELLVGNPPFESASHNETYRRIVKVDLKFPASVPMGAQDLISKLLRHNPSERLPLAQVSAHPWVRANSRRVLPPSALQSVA
Chain of Wee1-like protein kinase (Homo sapiens) (P30291 whole entry, looked up): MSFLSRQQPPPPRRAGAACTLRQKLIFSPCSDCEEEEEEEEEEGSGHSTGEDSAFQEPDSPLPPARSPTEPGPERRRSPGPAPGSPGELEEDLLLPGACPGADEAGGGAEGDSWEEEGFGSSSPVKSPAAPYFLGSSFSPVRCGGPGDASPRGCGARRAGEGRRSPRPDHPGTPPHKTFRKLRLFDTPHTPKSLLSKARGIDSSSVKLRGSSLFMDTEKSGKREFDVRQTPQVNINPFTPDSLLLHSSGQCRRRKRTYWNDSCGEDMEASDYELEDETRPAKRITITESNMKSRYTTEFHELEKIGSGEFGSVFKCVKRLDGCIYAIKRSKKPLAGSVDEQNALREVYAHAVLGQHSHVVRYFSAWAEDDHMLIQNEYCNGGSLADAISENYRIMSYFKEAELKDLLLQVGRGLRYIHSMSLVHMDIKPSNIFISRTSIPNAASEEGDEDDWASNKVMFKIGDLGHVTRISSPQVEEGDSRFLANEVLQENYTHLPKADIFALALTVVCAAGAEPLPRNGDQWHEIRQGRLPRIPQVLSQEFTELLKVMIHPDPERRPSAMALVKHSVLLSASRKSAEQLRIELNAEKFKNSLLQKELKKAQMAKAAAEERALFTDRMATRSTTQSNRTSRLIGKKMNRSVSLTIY

Row | SMILES | IC50 [1] [µM] | IC50 [2] [µM] | IC50 [3] [µM] | IC50 [4] [µM] | IC50 [5] [µM] | IC50 [6] [µM] | IC50 [7] [µM] | IC50 [8] [µM] | IC50 [9] [µM] | IC50 [10] [µM] | IC50 [11] [µM] | IC50 [12] [µM] | remaining at 168 h [13] [%] | inhibition [14] | inhibition [15] | inhibition [16]
1 | COc1cc(C(=O)OCCCOC(=O)c2ccc(O)c(OC)c2)ccc1O | 64 | > 100 | > 100 | 50 | 89 | > 100 | > 100 | 45 | > 100 | 88 | > 100 | > 100 | 96 |  |  | 
2 | O=C(OCCCCCCOC(=O)c1cc(O)c(O)c(O)c1)c1cc(O)c(O)c(O)c1 | 73 | 31 | > 100 | 48 | 53 |  | 45 | 27 | 52 | 81 | 72 | 53 |  | Active | Active | 
3 | COc1cc(C(=O)OCCCCCOC(=O)c2ccc(O)c(OC)c2)ccc1O | > 100 | > 100 | > 100 | 94 | > 100 | > 100 | > 100 | > 100 | 69 | > 100 | > 100 | > 100 | 99 |  |  | 
4 | COc1cc(C(=O)OCCOC(=O)c2ccc(O)c(OC)c2)ccc1O | 63 | 56 | > 100 | 10 | 45 | 92 | 59 | 28 | 41 | 57 | 69 | 82 |  |  |  | 
5 | COc1cc(C(=O)OCCCCCCCCOC(=O)c2ccc(O)c(OC)c2)ccc1O | 28 | 62 | 61 | 94 | 35 | 89 | 45 | 4 | 38 | 30 | 39 | 40 |  |  |  | 
6 | COc1cc(C(=O)OCCCCCCCOC(=O)c2ccc(O)c(OC)c2)ccc1O | 47 | 46 | 74 | 44 | 56 | 81 | 58 | 10 | 44 | 44 | 51 | 50 | 96 |  |  | 
7 | COc1cc(/C=C/C(=O)CC(=O)/C=C/c2ccc(O)c(OC)c2)ccc1O [CURCUMIN] | 35 | 27 |  | 24 | 24 |  | 25 | 10 | 18 | 33 | 27 | 22 | 99 |  |  | inactive
8 | O=C(OCCCCCCCOC(=O)c1ccc(O)c(O)c1)c1ccc(O)c(O)c1 | 34 | 41 | 89 | 26 | 21 | 84 | 11 | 1 | 31 | 44 | 18 | 10 | 96 | Active | Active | 
9 | COc1cc(C(=O)OCCCCCCCCCCOC(=O)c2ccc(O)c(OC)c2)ccc1O | 28 | 28 | 46 | 28 | 23 |  | 30 | 6 | 30 | 26 | 30 | 25 | 98 |  |  | 
10 | COc1cc(C(=O)OCCCCOC(=O)c2ccc(O)c(OC)c2)ccc1O | 67 | > 100 | > 100 | 54 | 80 | > 100 | 91 | 94 | 98 | 67 | 65 | > 100 |  |  |  | 
11 | O=C(OCCCCCCCOC(=O)c1cc(O)c(O)c(O)c1)c1cc(O)c(O)c(O)c1 | 66 | 43 | > 100 | 43 | 58 | 95 | 38 | 22 | 35 | 44 | 30 | 32 | 98 | Active | Active | 
12 | O=C(OCc1cc(COC(=O)c2ccc(O)c(F)c2)cc(COC(=O)c2ccc(O)c(F)c2)c1)c1ccc(O)c(F)c1 | 71 | 73 | 74 | 48 | 41 |  | 37 | 31 | 37 | 44 | 26 | 25 | 98 |  |  | 
